In ChEMBL document CHEMBL4304739, “Discovery of 3-(Indol-5-yl)-indazole Derivatives as Novel Myeloid Differentiation Protein 2/Toll-like Receptor 4 Antagonists for Treatment of Acute Lung Injury” (J Med Chem, 2019):
The source made the active and inactive calls. The calls are words filed in the database; no cut-off is given here.

Tests used:
[1] = biological target: Proto-oncogene tyrosine-protein kinase receptor Ret (Homo sapiens) (UniProt P07949); assay: Inhibition of wild-type human partial length RET (E713 to D1014 residues) expressed in bacterial expression system at 1 uM by Kinomescan method
Sequence of Proto-oncogene tyrosine-protein kinase receptor Ret (Homo sapiens) (P07949 whole entry, the tested form may be a part): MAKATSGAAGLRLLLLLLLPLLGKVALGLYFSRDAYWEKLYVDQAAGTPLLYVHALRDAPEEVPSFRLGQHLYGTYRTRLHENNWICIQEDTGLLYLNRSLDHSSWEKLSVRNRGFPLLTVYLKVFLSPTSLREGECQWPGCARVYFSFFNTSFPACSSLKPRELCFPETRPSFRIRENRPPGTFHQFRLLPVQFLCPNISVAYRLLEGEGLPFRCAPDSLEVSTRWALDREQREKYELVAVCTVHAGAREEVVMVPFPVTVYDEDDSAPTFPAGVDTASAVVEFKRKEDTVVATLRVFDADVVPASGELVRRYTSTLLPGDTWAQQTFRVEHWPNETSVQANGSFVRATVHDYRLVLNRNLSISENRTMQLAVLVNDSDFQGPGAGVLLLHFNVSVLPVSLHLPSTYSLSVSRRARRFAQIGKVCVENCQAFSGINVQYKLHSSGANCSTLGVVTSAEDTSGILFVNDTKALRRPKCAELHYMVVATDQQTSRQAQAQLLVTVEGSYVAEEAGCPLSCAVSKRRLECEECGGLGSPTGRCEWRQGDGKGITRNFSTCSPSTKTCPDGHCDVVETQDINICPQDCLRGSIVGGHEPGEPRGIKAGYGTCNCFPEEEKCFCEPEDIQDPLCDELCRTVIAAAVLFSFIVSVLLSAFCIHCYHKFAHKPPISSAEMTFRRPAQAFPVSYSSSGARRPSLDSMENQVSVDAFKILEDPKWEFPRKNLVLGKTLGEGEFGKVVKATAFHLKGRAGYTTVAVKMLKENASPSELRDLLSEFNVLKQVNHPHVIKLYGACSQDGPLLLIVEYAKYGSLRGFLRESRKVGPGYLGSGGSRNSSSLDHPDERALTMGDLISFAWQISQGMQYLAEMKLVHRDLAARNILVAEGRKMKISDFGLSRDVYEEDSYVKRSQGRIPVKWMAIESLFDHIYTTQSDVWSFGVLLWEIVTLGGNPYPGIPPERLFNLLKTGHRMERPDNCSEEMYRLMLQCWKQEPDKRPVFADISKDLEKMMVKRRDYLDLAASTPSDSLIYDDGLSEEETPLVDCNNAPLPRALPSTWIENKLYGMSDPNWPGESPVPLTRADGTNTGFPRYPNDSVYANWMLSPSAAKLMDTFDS
How it was run: (§1)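 Binding-competition screen on the KINOMEscan platform, run by the provider, with the test compound at 1 μM. Readout is percent of control: (test signal − positive control signal)/(negative control signal − positive control signal) × 100. The DMSO negative control is set as 100% Ctrl and a control compound as 0% Ctrl. Lower values mean stronger hits.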

Mus musculus [2] = assay: Antiinflammatory activity in LPS-induced C57BL/6 mouse model of acute lung injury assessed as reduction in lung injury score at 5 to 10 mg/kg, iv pretreated for 15 mins followed by LPS stimulation and measured after 6 hrs; assay type: functional, organism-based
How it was run: (§2)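 Male C57BL/6 mice (18−22 g; n=8 per group). Compound in 0.1% CMC-Na given by tail vein injection 15 min before intraperitoneal LPS (20 mg/kg); controls received saline. Mice were sacrificed 6 h after LPS, and serum and lung tissue were collected.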

[3] = biological target: Proto-oncogene tyrosine-protein kinase Src (Homo sapiens) (UniProt P12931); assay: Inhibition of wild-type human partial length SRC (L240 to L536 residues) expressed in bacterial expression system at 1 uM by Kinomescan method
How it was run: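 Single-concentration screen at 1 μM on the KINOMEscan panel (98 kinases), run by the platform provider. Results are given as percent of control: % Ctrl = [(test signal − positive control signal)/(negative control signal − positive control signal)] × 100. DMSO serves as negative control (100% Ctrl) and a control compound as positive control (0% Ctrl). Lower values mean stronger binding hits.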

[4] = biological target: Platelet-derived growth factor receptor beta (Homo sapiens) (UniProt P09619); assay: Inhibition of wild-type human partial length PDGFRB (V582 to Y1009 residues) expressed in bacterial expression system at 1 uM by Kinomescan method; how it was run: as §1
[5] = system: Tyrosine-protein kinase ABL1 (Homo sapiens), P00519 [E255K]; assay: Inhibition of human phosphorylated ABL1 E255K mutant (S229 to K512 residues) expressed in mammalian expression system at 1 uM by Kinomescan method
How it was run: (§3)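 KINOMEscan competition binding screen at 1 μM compound. Results reported as % of control = (test − positive control)/(DMSO negative control − positive control) × 100, where lower values mean stronger hits.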

[6] = biological target: Phosphatidylinositol 4-phosphate 3-kinase C2 domain-containing subunit beta (Homo sapiens) (UniProt O00750); assay: Inhibition of wild-type human partial length PIK3C2B (M1 to L1634 residues) expressed in mammalian expression system at 1 uM by Kinomescan method; how it was run: as §1
[7] = biological target: Serine/threonine-protein kinase PLK3 (Homo sapiens) (UniProt Q9H4B4); assay: Inhibition of wild-type human partial length PLK3 (A42 to L334 residues) expressed in mammalian expression system at 1 uM by Kinomescan method; how it was run: as §1
[8] = biological target: Cyclin-dependent kinase 7 (Homo sapiens) (UniProt P50613); assay: Inhibition of wild-type human full length CDK7 (M1 to L344 residues) expressed in mammalian expression system at 1 uM by Kinomescan method; how it was run: as §3
Sequence of Cyclin-dependent kinase 7 (Homo sapiens) (P50613 whole entry, the tested form may be a part): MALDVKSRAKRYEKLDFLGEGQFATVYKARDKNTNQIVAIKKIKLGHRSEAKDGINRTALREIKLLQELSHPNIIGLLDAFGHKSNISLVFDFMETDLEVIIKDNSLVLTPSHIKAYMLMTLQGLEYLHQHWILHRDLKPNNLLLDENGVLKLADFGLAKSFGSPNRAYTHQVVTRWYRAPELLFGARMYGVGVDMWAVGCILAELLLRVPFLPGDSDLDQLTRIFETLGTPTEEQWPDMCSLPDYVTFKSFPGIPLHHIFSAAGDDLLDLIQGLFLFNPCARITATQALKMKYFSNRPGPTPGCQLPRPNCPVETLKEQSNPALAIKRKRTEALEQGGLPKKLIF

[9] = biological target: Mitogen-activated protein kinase 14 (Homo sapiens) (UniProt Q16539); assay: Inhibition of wild-type human full length p38-alpha (M1 to S360 residues) expressed in bacterial expression system at 1 uM by Kinomescan method; how it was run: as §3
Peritoneal macrophage = assay: Cytotoxicity against ICR mouse peritoneal macrophages assessed as reduction in cell viability at 10 uM measured after 24 hrs by MTT assay; assay type: cell-based
How it was run: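 Peritoneal macrophages from ICR mice, 2.0×10^4 cells/well in DMEM with 10% FBS. Cells exposed to compound for 24 h, then MTT (5 mg/ml in 0.9% NaCl) added for 4 h at 37 °C in 5% CO2. Absorbance read at 490 nm; final DMSO 0.1%.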

[10] = biological target: cAMP-dependent protein kinase catalytic subunit alpha (Homo sapiens) (UniProt P17612); assay: Inhibition of wild-type human partial length PKAC-alpha (G10 to F351 residues) expressed in bacterial expression system at 1 uM by Kinomescan method; how it was run: as §1
Mus musculus [11] = assay: Antiinflammatory activity in LPS-induced C57BL/6 mouse model of acute lung injury assessed as suppression of neutrophil lung infiltration by measuring reduction in MPO activity at 5 to 10 mg/kg, iv pretreated for 15 mins followed by LPS stimulation and measured after 6 hrs; assay type: functional, organism-based; how it was run: as §2
[12] = biological target: Rho-associated protein kinase 2 (Homo sapiens) (UniProt O75116); assay: Inhibition of wild-type human partial length ROCK2 (M1 to T431 residues) expressed in mammalian expression system at 1 uM by Kinomescan method; how it was run: as §1
Sequence of Rho-associated protein kinase 2 (Homo sapiens) (O75116 whole entry, looked up, the tested form may be a part): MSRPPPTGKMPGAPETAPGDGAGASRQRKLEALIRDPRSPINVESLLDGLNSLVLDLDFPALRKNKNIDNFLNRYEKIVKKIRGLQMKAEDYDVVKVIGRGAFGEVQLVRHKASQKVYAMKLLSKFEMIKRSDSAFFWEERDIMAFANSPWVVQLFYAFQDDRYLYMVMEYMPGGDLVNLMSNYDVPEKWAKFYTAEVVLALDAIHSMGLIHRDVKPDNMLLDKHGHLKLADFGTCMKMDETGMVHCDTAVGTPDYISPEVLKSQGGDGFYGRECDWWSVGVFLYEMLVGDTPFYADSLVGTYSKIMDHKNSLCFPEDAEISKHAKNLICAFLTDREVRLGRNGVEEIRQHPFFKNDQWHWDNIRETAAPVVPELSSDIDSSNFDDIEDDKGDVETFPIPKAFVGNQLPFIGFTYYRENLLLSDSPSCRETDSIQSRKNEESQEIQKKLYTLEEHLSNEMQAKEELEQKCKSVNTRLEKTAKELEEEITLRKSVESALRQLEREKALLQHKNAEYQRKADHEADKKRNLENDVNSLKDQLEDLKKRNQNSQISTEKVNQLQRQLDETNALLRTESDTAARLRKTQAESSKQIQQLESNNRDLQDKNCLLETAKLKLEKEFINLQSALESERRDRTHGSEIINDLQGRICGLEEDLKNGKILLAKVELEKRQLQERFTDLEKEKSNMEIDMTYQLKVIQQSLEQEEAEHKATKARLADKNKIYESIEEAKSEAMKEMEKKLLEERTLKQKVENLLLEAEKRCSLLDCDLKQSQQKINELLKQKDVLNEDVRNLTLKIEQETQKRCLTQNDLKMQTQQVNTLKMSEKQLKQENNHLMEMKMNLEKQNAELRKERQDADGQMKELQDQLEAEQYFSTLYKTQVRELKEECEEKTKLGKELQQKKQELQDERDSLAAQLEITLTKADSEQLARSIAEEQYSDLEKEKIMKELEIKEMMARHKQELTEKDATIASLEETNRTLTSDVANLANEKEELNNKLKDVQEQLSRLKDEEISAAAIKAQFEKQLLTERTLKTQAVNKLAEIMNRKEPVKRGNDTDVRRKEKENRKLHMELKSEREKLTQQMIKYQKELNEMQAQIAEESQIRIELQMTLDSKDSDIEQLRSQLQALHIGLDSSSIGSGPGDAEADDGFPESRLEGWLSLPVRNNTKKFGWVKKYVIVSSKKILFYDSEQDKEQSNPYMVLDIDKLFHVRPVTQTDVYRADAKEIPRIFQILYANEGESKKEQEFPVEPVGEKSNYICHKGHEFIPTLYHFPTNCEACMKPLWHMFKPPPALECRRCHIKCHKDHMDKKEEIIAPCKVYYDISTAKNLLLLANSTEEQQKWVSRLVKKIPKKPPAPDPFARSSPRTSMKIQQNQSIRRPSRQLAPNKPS

[13] = biological target: Testis-specific serine/threonine-protein kinase 1 (Homo sapiens) (UniProt Q9BXA7); assay: Inhibition of wild-type human full length TSSK1B (M1 to Q367 residues) expressed in bacterial expression system at 1 uM by Kinomescan method; how it was run: as §3
Sequence of Testis-specific serine/threonine-protein kinase 1 (Homo sapiens) (Q9BXA7 whole entry, the tested form may be a part): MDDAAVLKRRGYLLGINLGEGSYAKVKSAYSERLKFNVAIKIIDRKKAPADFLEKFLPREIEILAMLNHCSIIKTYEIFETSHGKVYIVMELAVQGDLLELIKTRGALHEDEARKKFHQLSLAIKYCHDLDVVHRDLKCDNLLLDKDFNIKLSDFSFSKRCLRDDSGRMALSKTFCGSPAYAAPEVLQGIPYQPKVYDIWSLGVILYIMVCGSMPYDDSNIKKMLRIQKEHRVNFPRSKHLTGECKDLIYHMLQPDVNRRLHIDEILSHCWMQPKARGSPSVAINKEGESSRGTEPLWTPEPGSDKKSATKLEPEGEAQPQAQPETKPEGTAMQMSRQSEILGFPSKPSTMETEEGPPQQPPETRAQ

[14] = biological target: Serine/threonine-protein kinase Chk1 (Homo sapiens) (UniProt O14757); assay: Inhibition of wild-type human partial length CHEK1 (M1 to G289 residues) expressed in bacterial expression system at 1 uM by Kinomescan method; how it was run: as §1
Toll-like receptor 4 = Toll-like receptor 4 (Homo sapiens, UniProt O00206); assay: Binding affinity to recombinant human C-terminal 10His-tagged TLR4 (Glu24 to Lys631 residues) expressed in mouse NS0 cells by surface plasmon resonance analysis
Sequence of Toll-like receptor 4 (O00206 whole entry, the tested form may be a part): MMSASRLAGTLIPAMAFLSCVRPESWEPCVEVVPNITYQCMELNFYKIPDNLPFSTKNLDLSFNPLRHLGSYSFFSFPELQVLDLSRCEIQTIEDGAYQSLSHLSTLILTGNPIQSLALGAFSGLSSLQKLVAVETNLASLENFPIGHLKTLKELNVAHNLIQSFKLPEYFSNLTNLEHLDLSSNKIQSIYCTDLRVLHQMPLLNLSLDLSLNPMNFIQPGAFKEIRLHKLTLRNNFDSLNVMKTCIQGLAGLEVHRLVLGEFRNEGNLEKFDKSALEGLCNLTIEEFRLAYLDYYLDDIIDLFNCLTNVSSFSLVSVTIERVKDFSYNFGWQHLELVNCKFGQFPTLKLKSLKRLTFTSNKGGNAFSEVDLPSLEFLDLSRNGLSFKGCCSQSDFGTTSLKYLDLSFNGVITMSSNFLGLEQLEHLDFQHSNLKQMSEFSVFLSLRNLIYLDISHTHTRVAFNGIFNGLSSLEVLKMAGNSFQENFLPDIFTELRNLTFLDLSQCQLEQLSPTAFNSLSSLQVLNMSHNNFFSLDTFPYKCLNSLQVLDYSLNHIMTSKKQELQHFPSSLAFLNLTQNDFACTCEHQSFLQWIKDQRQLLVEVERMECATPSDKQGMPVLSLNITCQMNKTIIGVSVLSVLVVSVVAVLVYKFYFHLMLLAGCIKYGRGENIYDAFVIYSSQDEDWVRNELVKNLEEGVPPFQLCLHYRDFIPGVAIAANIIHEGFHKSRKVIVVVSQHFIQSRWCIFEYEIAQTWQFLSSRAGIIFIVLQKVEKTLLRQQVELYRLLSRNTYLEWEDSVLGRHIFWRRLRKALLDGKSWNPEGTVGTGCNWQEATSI

[15] = biological target: Cyclin-dependent kinase 9 (Homo sapiens) (UniProt P50750); assay: Inhibition of wild-type human full length CDK9 (M1 to F372 residues) expressed in bacterial expression system at 1 uM by Kinomescan method; how it was run: as §3
[16] = biological target: Serine/threonine-protein kinase PAK 2 (Homo sapiens) (UniProt Q13177); assay: Inhibition of wild-type human partial length PAK2 (P151 to R525 residues) expressed in bacterial expression system at 1 uM by Kinomescan method; how it was run: as §1
[17] = biological target: Fibroblast growth factor receptor 2 (Homo sapiens) (UniProt P21802); assay: Inhibition of wild-type human partial length FGFR2 (D457 to E769 residues) expressed in bacterial expression system at 1 uM by Kinomescan method; how it was run: as §1
Sequence of Fibroblast growth factor receptor 2 (Homo sapiens) (P21802 22-821 limits assumed): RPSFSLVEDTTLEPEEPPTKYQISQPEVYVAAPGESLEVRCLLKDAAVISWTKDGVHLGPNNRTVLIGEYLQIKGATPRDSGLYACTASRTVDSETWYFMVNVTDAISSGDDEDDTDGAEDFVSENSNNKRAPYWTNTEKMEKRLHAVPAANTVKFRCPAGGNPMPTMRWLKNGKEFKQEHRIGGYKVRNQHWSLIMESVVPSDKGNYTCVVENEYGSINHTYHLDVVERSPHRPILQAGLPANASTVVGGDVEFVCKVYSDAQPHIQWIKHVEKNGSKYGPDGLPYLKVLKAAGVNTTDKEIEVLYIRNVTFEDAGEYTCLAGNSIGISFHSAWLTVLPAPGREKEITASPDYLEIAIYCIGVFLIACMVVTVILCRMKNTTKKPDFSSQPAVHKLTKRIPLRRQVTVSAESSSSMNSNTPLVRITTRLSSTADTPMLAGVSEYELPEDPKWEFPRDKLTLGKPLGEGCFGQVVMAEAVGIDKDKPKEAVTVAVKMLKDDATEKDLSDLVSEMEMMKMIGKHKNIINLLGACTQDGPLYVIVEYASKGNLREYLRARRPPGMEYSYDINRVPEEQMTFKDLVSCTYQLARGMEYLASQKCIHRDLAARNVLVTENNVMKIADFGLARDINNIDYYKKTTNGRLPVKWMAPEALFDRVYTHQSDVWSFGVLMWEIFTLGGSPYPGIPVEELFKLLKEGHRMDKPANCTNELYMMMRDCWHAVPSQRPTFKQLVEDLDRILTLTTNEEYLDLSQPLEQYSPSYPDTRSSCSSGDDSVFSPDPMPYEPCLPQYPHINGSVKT

[18] = biological target: Mitogen-activated protein kinase 9 (Homo sapiens) (UniProt P45984); assay: Inhibition of wild-type human full length JNK2 (M1 to Q382 residues) expressed in mammalian expression system at 1 uM by Kinomescan method; how it was run: as §3
[19] = biological target: Phosphatidylinositol 4,5-bisphosphate 3-kinase catalytic subunit alpha isoform (Homo sapiens) (UniProt P42336); assay: Inhibition of wild-type human partial length PIK3CA (R108 to N1068 residues) expressed in mammalian expression system at 1 uM by Kinomescan method; how it was run: as §1
Mus musculus [20] = assay: Antiinflammatory activity in LPS-induced C57BL/6 mouse model of acute lung injury assessed as reduction in COX2 mRNA level at 10 mg/kg, iv pretreated for 15 mins followed by LPS stimulation and measured after 6 hrs by SYBR green staining-based qRT-PCR analysis; assay type: functional, organism-based
How it was run: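 Total lung RNA extracted, with DNase I removal of residual DNA. Quantitative PCR with mouse gene primers; each gene normalized to β-actin. C57BL/6 mice given compound iv 15 min before intraperitoneal LPS (20 mg/kg) and killed at 6 h.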

O=C(Nc1ccc2[nH]nc(-c3ccc4[nH]ccc4c3)c2c1)c1c(Cl)cccc1Cl
inhibition [1]: inactive | Activity (Mus musculus [2]): Active | inhibition [3]: inactive | inhibition [4]: inactive | inhibition [5]: inactive | inhibition [6]: inactive | inhibition [7]: inactive | inhibition [8]: inactive | inhibition [9]: inactive | Activity (Peritoneal macrophage): Non-Toxic | inhibition [10]: inactive | Activity (Mus musculus [11]): Active | inhibition [12]: inactive | inhibition [13]: inactive | inhibition [14]: inactive | Kd (Toll-like receptor 4): 146 µM | inhibition [15]: inactive | inhibition [16]: inactive | inhibition [17]: inactive | inhibition [18]: inactive | inhibition [19]: inactive | Activity (Mus musculus [20]): Active
